Assays:
[1] = target: T1, Sodium channel protein type 9 subunit alpha (Mus musculus, UniProt Q62205); test: Inhibition of mouse Nav1.7 expressed in HEK293 cells incubated for 3 to 5 mins at -125 mV holding potential by electrophysiology assay; assay type: cell-based
[2] = AUC (infinity) in Harlan rat at 1 mg/kg, iv by LC-MS/MS analysis; assay type: ADME, organism-based; parameters: dose 1 mg/kg, route intravenous, time infinity; settings: in vivo
Summary of the method: (§1)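 Male fed rats. The IV dose was given in 100% DMSO. The oral dose was given in 1% Tween 80, 2% HPMC, 97% water/NaOH (pH 8.5).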

[3] = Clearance in Harlan rat at 1 mg/kg, iv by LC-MS/MS analysis; assay type: ADME, organism-based; settings: in vivo; summary of the method: as §1
[4] = Half life in Harlan rat at 1 mg/kg, iv by LC-MS/MS analysis; assay type: ADME, organism-based; settings: in vivo; summary of the method: as §1
[5] = Plasma protein binding in Harlan rat at 1 mg/kg, iv by LC-MS/MS analysis; assay type: ADME, organism-based; settings: read-out: PPB (converted)
[6] = target: T1, Sodium channel protein type 9 subunit alpha; test: Inhibition of Nav1.7 in C57BL/6 mouse DRG neurons assessed as reduction in native TTX-S current amplitude by manual patch clamp electrophysiology assay
[7] = Free plasma concentration in naive C57BL/6 mouse assessed as effect on basic locomotor movement at 30 mg/kg, po measured after 4 hrs for 60 mins by open field test; assay type: ADME, organism-based; settings: in vivo
Summary of the method: (§2)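 Naive mice were dosed orally with vehicle or test article at 30, 100 or 300 mg/kg (n = 10 per group). Total basic movement in an open-field arena was recorded after dosing, and unbound plasma concentration was reported per dose.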

[8] = target: Sodium channel protein type 1 subunit alpha (Homo sapiens, UniProt P35498); test: Inhibition of human Nav1.1 expressed in HEK293 cells assessed as reduction in peak inward current by manual whole cell patch clamp electrophysiology assay; assay type: cell-based
[9] = target: Sodium channel protein type 8 subunit alpha (Homo sapiens, UniProt Q9UQD0); test: Inhibition of human Nav1.6 expressed in HEK293 cells assessed as reduction in peak inward current by manual whole cell patch clamp electrophysiology assay; assay type: cell-based
Bile salt export pump = Bile salt export pump (Homo sapiens, UniProt O95342); test: Inhibition of human BSEP in plasma membrane vesicles after 10 mins in presence of [3H]-taurocholate by topcount based transport assay; assay type: cell membranes
Sequence of Bile salt export pump (O95342 whole entry, the tested form may be a part): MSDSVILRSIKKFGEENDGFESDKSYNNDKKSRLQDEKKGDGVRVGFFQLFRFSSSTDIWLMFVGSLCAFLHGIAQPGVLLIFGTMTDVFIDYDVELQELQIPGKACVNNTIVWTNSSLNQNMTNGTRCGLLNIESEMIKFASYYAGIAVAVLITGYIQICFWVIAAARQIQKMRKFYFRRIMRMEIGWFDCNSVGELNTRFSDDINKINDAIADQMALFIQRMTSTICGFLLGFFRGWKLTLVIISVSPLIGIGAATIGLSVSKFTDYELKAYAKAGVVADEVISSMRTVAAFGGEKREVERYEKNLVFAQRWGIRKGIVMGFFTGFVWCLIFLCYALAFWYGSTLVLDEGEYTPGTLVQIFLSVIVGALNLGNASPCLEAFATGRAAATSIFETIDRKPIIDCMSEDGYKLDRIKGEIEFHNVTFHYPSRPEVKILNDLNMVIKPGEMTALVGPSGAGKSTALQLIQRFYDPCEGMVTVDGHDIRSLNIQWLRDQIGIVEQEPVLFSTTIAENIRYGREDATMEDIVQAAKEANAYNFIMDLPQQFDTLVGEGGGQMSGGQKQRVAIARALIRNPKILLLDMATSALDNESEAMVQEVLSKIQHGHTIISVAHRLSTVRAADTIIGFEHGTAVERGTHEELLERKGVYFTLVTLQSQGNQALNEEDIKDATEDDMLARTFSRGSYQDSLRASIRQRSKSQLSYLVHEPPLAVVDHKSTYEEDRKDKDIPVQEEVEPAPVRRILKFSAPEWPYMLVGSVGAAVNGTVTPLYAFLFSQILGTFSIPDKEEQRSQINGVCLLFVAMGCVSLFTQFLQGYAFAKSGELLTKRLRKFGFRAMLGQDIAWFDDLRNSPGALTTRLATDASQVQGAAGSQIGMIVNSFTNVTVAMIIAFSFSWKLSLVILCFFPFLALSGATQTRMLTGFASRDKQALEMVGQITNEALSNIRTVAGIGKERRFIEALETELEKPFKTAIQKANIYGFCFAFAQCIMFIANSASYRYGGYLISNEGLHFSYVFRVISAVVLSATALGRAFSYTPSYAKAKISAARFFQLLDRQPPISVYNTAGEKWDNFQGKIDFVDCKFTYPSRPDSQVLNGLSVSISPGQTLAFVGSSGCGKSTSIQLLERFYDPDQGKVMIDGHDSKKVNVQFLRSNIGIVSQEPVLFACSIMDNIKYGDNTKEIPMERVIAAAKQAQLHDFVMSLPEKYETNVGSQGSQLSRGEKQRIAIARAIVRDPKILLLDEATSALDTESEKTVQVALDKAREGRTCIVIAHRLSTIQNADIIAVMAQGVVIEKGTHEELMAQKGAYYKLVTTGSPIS

[10] = target: Sodium channel protein type 9 subunit alpha (Homo sapiens, UniProt Q15858); test: Displacement of [3H]-6,6-fused heteroaryl-sulfonamide derivative from human Nav1.7 expressed in HEK293 cell membranes preincubated for 30 mins followed by radioligand addition measured after 1 hr by scintillation counting analysis
[11] = Toxicity in naive C57BL/6 mouse assessed as effect on basic locomotor movement at 300 mg/kg, po measured after 4 hrs for 60 mins by open field test; assay type: organism-based; settings: in vivo; summary of the method: as §2
[12] = Unbound plasma concentration in C57BL/6 mouse model of histamine-induced scratching at 100 mg/kg, po administered 4 hrs prior to histamine challenge; assay type: ADME, organism-based; settings: in vivo
Summary of the method: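 Mice were dosed orally with vehicle, diphenhydramine (30 mg/kg, n = 8) or test article at 30 (n = 9), 100 (n = 10) or 300 (n = 10) mg/kg; vehicle n = 12. All groups received histamine intradermally. Total scratch bouts were counted, with unbound plasma concentration reported per dose. Statistics: one-way ANOVA with Dunnett's test versus vehicle.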

[13] = Free plasma concentration in naive C57BL/6 mouse assessed as effect on basic locomotor movement at 100 mg/kg, po measured after 4 hrs for 60 mins by open field test; assay type: ADME, organism-based; settings: in vivo; summary of the method: as §2
[14] = target: Voltage-gated inwardly rectifying potassium channel KCNH2 (Homo sapiens, UniProt Q12809)
Sequence of Voltage-gated inwardly rectifying potassium channel KCNH2 (Q12809 whole entry): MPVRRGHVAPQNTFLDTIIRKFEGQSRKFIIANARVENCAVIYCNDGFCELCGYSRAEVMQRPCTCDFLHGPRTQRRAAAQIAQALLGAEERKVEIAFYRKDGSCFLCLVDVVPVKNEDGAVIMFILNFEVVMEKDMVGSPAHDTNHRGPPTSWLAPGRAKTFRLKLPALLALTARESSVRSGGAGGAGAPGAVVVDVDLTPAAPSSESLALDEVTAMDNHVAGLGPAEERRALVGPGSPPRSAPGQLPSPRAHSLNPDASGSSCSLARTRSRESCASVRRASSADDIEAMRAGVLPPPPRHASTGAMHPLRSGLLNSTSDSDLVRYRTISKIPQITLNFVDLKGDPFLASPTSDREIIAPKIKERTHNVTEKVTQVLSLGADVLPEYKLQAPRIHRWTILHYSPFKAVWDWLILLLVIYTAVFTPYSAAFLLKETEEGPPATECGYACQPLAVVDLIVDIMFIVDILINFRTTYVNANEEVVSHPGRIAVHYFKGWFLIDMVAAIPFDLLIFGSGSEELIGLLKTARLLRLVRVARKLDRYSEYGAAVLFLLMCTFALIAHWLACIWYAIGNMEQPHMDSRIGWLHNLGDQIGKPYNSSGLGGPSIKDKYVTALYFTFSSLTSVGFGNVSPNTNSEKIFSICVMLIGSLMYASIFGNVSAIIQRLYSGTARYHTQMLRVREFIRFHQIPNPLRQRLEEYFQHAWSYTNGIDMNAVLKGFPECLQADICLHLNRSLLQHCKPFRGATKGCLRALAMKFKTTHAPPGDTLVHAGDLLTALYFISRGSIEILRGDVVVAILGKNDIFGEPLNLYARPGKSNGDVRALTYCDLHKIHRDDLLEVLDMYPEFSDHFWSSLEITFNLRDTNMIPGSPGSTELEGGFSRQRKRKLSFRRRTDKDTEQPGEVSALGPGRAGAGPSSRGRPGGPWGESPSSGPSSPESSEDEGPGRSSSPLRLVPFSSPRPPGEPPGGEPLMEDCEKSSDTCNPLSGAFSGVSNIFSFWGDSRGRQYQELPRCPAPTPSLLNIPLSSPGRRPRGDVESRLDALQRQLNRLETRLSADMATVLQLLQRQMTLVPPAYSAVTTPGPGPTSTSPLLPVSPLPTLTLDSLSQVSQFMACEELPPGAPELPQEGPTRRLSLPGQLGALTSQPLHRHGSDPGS

Cytochrome P450 2D6 = Cytochrome P450 2D6 (Homo sapiens, UniProt P10635)
Sequence of Cytochrome P450 2D6 (P10635 whole entry): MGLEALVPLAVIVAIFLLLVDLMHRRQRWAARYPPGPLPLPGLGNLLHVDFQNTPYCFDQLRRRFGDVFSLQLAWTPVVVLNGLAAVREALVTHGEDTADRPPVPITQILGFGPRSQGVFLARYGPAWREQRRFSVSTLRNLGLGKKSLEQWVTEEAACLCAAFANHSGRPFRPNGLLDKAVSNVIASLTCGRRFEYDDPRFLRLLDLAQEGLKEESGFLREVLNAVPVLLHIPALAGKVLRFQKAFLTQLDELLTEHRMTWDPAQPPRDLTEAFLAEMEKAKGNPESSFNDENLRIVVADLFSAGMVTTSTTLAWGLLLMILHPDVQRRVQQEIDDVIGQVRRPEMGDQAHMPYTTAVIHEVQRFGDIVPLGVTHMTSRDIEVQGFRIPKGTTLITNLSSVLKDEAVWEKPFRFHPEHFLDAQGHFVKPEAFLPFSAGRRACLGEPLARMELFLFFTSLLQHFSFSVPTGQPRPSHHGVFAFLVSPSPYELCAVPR

in vitro = settings: human, liver microsomes
[15] = Toxicity in C57BL/6 mouse assessed as reduction in locomotor activity at 30 mg/kg, po for 4 hrs by open field test; settings: in vivo
[16] = Toxicity in C57BL/6 mouse assessed as reduction in locomotor activity at 100 mg/kg, po for 4 hrs by open field test; settings: in vivo

T1 sequence (Q62205 whole entry): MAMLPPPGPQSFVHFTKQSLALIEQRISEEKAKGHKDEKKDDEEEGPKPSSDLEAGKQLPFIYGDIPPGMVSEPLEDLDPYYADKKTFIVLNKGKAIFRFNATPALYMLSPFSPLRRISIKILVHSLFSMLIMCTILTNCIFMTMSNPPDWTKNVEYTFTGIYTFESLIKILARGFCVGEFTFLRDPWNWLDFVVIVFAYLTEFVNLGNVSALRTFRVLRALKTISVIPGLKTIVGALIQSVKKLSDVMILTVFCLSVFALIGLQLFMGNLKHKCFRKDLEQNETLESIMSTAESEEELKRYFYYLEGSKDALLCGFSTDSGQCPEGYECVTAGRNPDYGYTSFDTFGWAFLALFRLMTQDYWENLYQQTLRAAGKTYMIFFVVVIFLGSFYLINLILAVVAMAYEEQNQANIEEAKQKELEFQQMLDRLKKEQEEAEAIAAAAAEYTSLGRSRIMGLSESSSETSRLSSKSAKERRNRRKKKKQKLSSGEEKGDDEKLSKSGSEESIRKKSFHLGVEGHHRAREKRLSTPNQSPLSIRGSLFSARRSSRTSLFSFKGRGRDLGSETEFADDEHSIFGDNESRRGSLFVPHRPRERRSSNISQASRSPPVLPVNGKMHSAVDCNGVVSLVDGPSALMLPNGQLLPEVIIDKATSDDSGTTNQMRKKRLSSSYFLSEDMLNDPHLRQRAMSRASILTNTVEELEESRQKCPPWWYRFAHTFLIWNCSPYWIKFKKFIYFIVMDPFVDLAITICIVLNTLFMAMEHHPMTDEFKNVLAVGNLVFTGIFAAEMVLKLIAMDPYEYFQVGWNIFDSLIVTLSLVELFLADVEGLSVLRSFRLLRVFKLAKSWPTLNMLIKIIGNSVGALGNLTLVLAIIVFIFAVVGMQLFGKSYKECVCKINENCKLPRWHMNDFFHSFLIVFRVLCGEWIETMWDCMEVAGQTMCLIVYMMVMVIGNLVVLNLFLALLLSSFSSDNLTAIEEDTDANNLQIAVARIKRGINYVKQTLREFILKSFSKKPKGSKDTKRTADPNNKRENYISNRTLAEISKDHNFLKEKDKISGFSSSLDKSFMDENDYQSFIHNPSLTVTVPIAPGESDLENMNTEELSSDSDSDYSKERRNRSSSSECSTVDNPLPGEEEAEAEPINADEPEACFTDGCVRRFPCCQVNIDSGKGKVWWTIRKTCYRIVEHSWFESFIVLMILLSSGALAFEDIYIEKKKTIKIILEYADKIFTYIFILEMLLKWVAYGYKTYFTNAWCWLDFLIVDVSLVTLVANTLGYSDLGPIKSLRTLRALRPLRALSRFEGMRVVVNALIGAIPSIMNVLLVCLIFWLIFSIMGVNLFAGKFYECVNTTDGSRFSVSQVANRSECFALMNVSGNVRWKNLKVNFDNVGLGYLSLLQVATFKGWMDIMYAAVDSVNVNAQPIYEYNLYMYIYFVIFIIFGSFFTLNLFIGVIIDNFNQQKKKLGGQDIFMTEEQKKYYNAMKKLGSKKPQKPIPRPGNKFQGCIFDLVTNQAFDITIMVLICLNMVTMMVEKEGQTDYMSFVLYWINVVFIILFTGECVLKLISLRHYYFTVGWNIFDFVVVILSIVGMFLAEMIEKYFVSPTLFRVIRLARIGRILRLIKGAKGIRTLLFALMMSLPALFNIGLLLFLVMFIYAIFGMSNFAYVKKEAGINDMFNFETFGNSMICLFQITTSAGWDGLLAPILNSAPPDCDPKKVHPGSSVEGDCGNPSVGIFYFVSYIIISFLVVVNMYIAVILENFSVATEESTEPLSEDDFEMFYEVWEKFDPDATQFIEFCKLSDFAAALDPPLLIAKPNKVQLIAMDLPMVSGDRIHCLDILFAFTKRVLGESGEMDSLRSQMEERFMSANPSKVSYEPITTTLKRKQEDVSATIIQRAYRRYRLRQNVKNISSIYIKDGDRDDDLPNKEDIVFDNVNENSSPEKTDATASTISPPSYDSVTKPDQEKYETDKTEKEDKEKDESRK

IC50 [1]: 0.115 µM | AUC(0-inf) [2]: 5.4 µM·h | clearance [3]: 6.5 mL/min/kg | half-life [4]: 1.84 h | fraction unbound [5]: 0.004 | IC50 [6]: 0.27 µM | Cp(f) [7]: 640 nM | IC50 [8]: 8.5 µM | IC50 [9]: 9.4 µM | IC50 [10]: 0.017 µM | Cp(f) [12]: 1270 nM | Cp(f) [13]: 2390 nM | IC50 (Cytochrome P450 2D6): > 50 µM | microsomal CLint at 1 µM (in vitro): 27 µL/min/mg
SMILES: COc1cc(C(=O)NS(C)(=O)=O)c(F)cc1-c1cnc(Oc2cc(F)ccc2F)c(Cl)c1
IC50 (Bile salt export pump): 13.3 µM | Activity [11]: Non-Toxic | Ki [14]: > 30 µM | Activity [15]: Non-Toxic | Activity [16]: Non-Toxic

Source: ChEMBL document CHEMBL4428053, “Application of a Parallel Synthetic Strategy in the Discovery of Biaryl Acyl Sulfonamides as Efficient and Selective NaV1.7 Inhibitors” (J Med Chem, 2016)
